Experimental data from ChEMBL document CHEMBL1126698, “Synthesis and amnesia-reversal activity of a series of 7- and 5-membered 3-acylamino lactams” (1993).

Experiments:
Format in all cases: functional
Mus musculus [1] = experiment: Amnesia-reversal activity in ECS-induced amnesia model of mice at 1 mg/kg i.p.; settings: route intraperitoneal
Procedure, shortened: (§1)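 Male CD1 mice (24–28 g), step-through passive avoidance. Amnesia induced by ECS through auricular electrodes (20 mA, 0.6 ms pulses, 0.5 s, 50 Hz) immediately after the acquisition trial. Compound given ip 30 min before acquisition, at doses equimolar to 1 or 10 mg/kg Piracetam. Retention latency capped at 300 s. AA = CI(treated)/CI(sham) × 100, with CI derived from Mann-Whitney U versus amnesic controls.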

Mus musculus [2] = experiment: Amnesia-reversal activity in ECS-induced amnesia model of mice at 10 mg/kg i.p.; settings: route intraperitoneal; procedure, shortened: as §1
Mus musculus [3] = experiment: Amnesia-reversal activity in scopolamine-induced amnesia model of mice at 1 mg/kg i.p.; settings: route intraperitoneal
Procedure, shortened: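 Step-through passive avoidance in male CD1 mice (24–28 g). Scopolamine hydrobromide 1.5 mg/kg sc given 15 min before the acquisition trial. Test substance given ip 30 min before acquisition at a dose equimolar to 1 mg/kg Piracetam. Retention latency end point 300 s. AA is the treated-to-sham ratio of confrontation indices (×100), each index computed from Mann-Whitney U against the scopolamine-only group.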

Mus musculus [4] = experiment: Amnesia-reversal activity evaluated in ECS-induced amnesia model of mice at a dose of 1 mg/kg
Procedure, shortened: (§2)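 Male CD1 mice (24–28 g), step-through passive avoidance, retention end point 300 s. ECS via auricular electrodes (20 mA, 0.6 ms pulses, 0.5 s, 50 Hz) immediately after the acquisition trial. Compounds given ip 30 min before acquisition at doses equimolar to 1, 10 (and 100 for references) mg/kg Piracetam. Retention latency vs control by Mann-Whitney U. AA = CI treated/CI sham ×100.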

Mus musculus [5] = experiment: Amnesia-reversal activity evaluated in ECS-induced amnesia model of mice at a dose of 10 mg/kg; procedure, shortened: as §2
Mus musculus [6] = experiment: Amnesia-reversal activity evaluated in scopolamine-induced amnesia model of mice at a dose of 1 mg/kg
Procedure, shortened: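 Male CD1 mice (24–28 g), step-through passive avoidance, retention end point 300 s. Scopolamine hydrobromide 1.5 mg/kg sc 15 min before acquisition. Compounds given ip 30 min before acquisition at a dose equimolar to 1 mg/kg Piracetam. Retention latency vs control by Mann-Whitney U. AA = CI treated/CI sham ×100.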

Mus musculus [7] = experiment: Amnesia-reversal activity (AA) evaluated in ECS-induced amnesia model of mice at a dose of 100 mg/kg; procedure, shortened: as §2

SMILES	AA (Mus musculus [1])	AA (Mus musculus [2])	AA (Mus musculus [3])	AA (Mus musculus [4])	AA (Mus musculus [5])	AA (Mus musculus [6])	AA (Mus musculus [7])
O=C(CN1CCCC1=O)NC1CCCCNC1=O (stereo not drawn)	10	0	21				
COC(=O)CN1CCCC[C@H](NC(=O)CCCc2ccccc2)C1=O				0	0	0	
O=C(CCCc1ccccc1)N[C@H]1CCCCN(CCO)C1=O	7	20	12				
NC(=O)CN1CCCC[C@H](NC=O)C1=O	55	9	0				
O=CCN1CCCC[C@H](NC(=O)CCCc2ccccc2)C1=O				0	25	26	
O=C(N[C@@H]1CCCCNC1=O)c1cccc(C(F)(F)F)c1	21	0	15				
N[C@H]1CCNC1=O				24	0	0	
N[C@H]1CCCCNC1=O				37	26	47	
O=C(NC1CCCCNC1=O)c1cccc(C(F)(F)F)c1 (stereo not drawn)	18	17	65				
COc1ccc(C(=O)NC2CCCCNC2=O)cc1 (stereo not drawn)	37	37	0				
O=C(CCCc1ccccc1)NC1CCCCNC1=O (stereo not drawn)	0	0	5				
O=C1NCCCCC1NC(=O)[C@@H]1CCCN1C(=O)OCc1ccccc1 (stereo partly drawn)	0		27				
NC(=O)CN1CCCC[C@H](NC(=O)CCCc2ccccc2)C1=O	0	0	0				
O=C(NC1CCNC1=O)c1cccc(C(F)(F)F)c1 (stereo not drawn)	51	58	0				
O=CN[C@H]1CCCCN(CCO)C1=O	46	61	7				
COC(=O)CN1CCCC[C@H](NC=O)C1=O	0	9	0				
O=CNC1CCCCNC1=O (stereo not drawn)	71	55	49				
COc1cc(C(=O)NC2CCCCNC2=O)cc(OC)c1OC (stereo not drawn)	31	42	0				
O=CNC1CCNC1=O (stereo not drawn)				53	9	0	
CC(=O)NC1CCCCNC1=O (stereo not drawn)	7	14	39				
N[C@@H]1CCCCNC1=O				0	25	44	
COc1ccc(C(=O)N2CCCC2=O)cc1 [ANIRACETAM]	29	0	18				83
NC(=O)CN1CC(O)CC1=O (stereo not drawn) [OXIRACETAM]	31	8	0				57
NC(=O)CN1CCCC1=O [PIRACETAM]	0	0					39
